# Laboratory results as given in ChEMBL document CHEMBL1145189, “Synthesis and evaluation of S-acyl-2-thioethyl esters of modified nucleoside 5'-monophosphates as inhibitors of hepatitis C virus RNA replication” (J Med Chem, 2005).
# Values joined by “and” are separate entries in the source; they are usually repeats but may differ in a detail not shown here. Identical values can stand only once.
# What was measured:
# [1] = Effective concentration against hepatitis C virus RNA replication in a subgenomic bicistronic replicon in HBI10A cells; assay type: functional, cell-based; conditions: Homo sapiens
# How it was run: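 Stable Huh-7-derived HBI10A hepatoma line carrying a subgenomic bicistronic HCV replicon. Compound incubated with cells for 24 h. Relative replicon RNA then quantified by in situ ribonuclease protection assay.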
# [2] = Cytotoxic concentration of compound in human HBI10A cells infected with hepatitis C virus in MTS assay; assay type: functional
# How it was run: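 MTS cytotoxicity run on samples parallel to the replicon assay, at the same time (24 h compound exposure). Cells plated at 2.0 × 10⁴/well and compound added next day at 2× in medium. Incubation at 37 °C, 5% CO₂. MTS reagent added for 1 h, then absorbance read at 490 nm.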
# [3] = Inhibitory concentration against hepatitis C virus NS5B-mediated RNA synthesis in HBI10A cells; assay type: functional, cell-based; conditions: Homo sapiens
# [4] = Average intracellular Metabolism was measured in human HBI10A cells after 23 hr of incubation; assay type: functional
# How it was run: (§1)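 Radiolabeled 5-[³H] compound at 2 µM incubated with Huh-7 (passage 27) or HBI10A (passage 15) cells for 3 or 23 h. Cells extracted and analysed by ion pair reverse-phase HPLC. Triphosphate reported as pmol/million cells, with major metabolic byproducts noted. Averages of at least three separate experiments.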
# Huh-7 [5] = assay: Average intracellular Metabolism was measured in human Huh-7 cells after 3 h of incubation; assay type: functional; how it was run: as §1
# [6] = Average intracellular Metabolism was measured in human HBI10A cells after 3 h of incubation; assay type: functional; how it was run: as §1
# Huh-7 [7] = assay: Average intracellular Metabolism was measured in human Huh-7 cells after 23 hr of incubation; assay type: functional; how it was run: as §1
# CHO [8] = assay: Effect of compound (550 uM) on growth of CHO cells measured as population doublings from the beginning of the experiment as percent of controls after 20 hr of treatment (harvested at 20h of treatment); assay type: functional, Cricetulus griseus
# How it was run: (§2)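 Exponentially growing CHO (clone WBL) monolayers treated for 20 h without S-9. DMSO stock diluted 100-fold into medium, giving 1% v/v DMSO as vehicle control. Cultures harvested at 20, 30 or 42 h after dosing. Growth expressed as population doublings from start of experiment as a percentage of controls.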
# CHO [9] = assay: Effect of compound (550 uM) on growth of CHO cells measured as population doublings from the beginning of the experiment as percent of controls after 20 hr of treatment (harvested at 30h of treatment); assay type: functional, Cricetulus griseus; how it was run: as §2
# CHO [10] = assay: Effect of compound (550 uM) on growth of CHO cells measured as population doublings from the beginning of the experiment as percent of controls after 20 hr of treatment (harvested at 42h of treatment); assay type: functional, Cricetulus griseus; how it was run: as §2
# CHO [11] = assay: Effect of compound (700 uM) on growth of CHO cells measured as population doublings from the beginning of the experiment as percent of controls after 20 hr of treatment (harvested at 20h of treatment); assay type: functional, Cricetulus griseus; how it was run: as §2
# CHO [12] = assay: Effect of compound (700 uM) on growth of CHO cells measured as population doublings from the beginning of the experiment as percent of controls after 20 h of treatment (harvested at 30h of treatment); assay type: functional, Cricetulus griseus; how it was run: as §2
# CHO [13] = assay: Effect of compound (700 uM) on growth of CHO cells measured as population doublings from the beginning of the experiment as percent of controls after 20 hr of treatment (harvested at 42h of treatment); assay type: functional, Cricetulus griseus; how it was run: as §2
# CHO [14] = assay: Effect of compound (800 uM) on growth of CHO cells measured as population doublings from the beginning of the experiment as percent of controls after 20 hr of treatment (harvested at 20h of treatment); assay type: functional, Cricetulus griseus; how it was run: as §2
# CHO [15] = assay: Effect of compound (800 uM) on growth of CHO cells measured as population doublings from the beginning of the experiment as percent of controls after 20 hr of treatment (harvested at 30h of treatment); assay type: functional, Cricetulus griseus; how it was run: as §2
# CHO [16] = assay: Effect of compound (800 uM) on growth of CHO cells measured as population doublings from the beginning of the experiment as percent of controls after 20 hr of treatment (harvested at 42h of treatment); assay type: functional, Cricetulus griseus; how it was run: as §2
# CHO [17] = assay: Effect of compound (600 uM) on growth of CHO cells measured as population doublings from the beginning of the experiment as percent of controls after 20 hr of treatment (harvested at 20h of treatment); assay type: functional, Cricetulus griseus; how it was run: as §2
# CHO [18] = assay: Effect of compound (600 uM) on growth of CHO cells measured as population doublings from the beginning of the experiment as percent of controls after 20 hr of treatment (harvested at 30h of treatment); assay type: functional, Cricetulus griseus; how it was run: as §2
# CHO [19] = assay: Effect of compound (600 uM) on growth of CHO cells measured as population doublings from the beginning of the experiment as percent of controls after 20 hr of treatment (harvested at 42h of treatment); assay type: functional, Cricetulus griseus; how it was run: as §2
# CHO [20] = assay: Effect of compound (650 uM) on growth of CHO cells measured as population doublings from the beginning of the experiment as percent of controls after 20 hr of treatment (harvested at 20h of treatment); assay type: functional, Cricetulus griseus; how it was run: as §2
# CHO [21] = assay: Effect of compound (650 uM) on growth of CHO cells measured as population doublings from the beginning of the experiment as percent of controls after 20 hr of treatment (harvested at 30h of treatment); assay type: functional, Cricetulus griseus; how it was run: as §2
# CHO [22] = assay: Effect of compound (650 uM) on growth of CHO cells measured as population doublings from the beginning of the experiment as percent of controls after 20 hr of treatment (harvested at 42h of treatment); assay type: functional, Cricetulus griseus; how it was run: as §2
# CHO [23] = assay: Percent of CHO cells with chromosomal aberrations were determined at 550 uM compound after 20 hr of treatment (harvested at 20h of treatment); assay type: functional, Cricetulus griseus
# How it was run: (§3)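 CHO (clone WBL) monolayers treated for 20 h without S-9, with DMSO stock diluted 100-fold into medium. Harvest at 20, 30 or 42 h after dosing; colcemid added 1–2 h before harvest for metaphase arrest. Cells fixed, and 200 cells scored per point for % aberrant cells. Points not scored where toxicity prevented it. Comparison against concurrent controls.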
# CHO [24] = assay: Percent of CHO cells with chromosomal aberrations were determined at 550 uM compound after 20 hr of treatment (harvested at 30h of treatment); assay type: functional, Cricetulus griseus; how it was run: as §3
# CHO [25] = assay: Percent of CHO cells with chromosomal aberrations were determined at 600 uM compound after 20 hr of treatment (harvested at 20h of treatment); assay type: functional, Cricetulus griseus; how it was run: as §3
# CHO [26] = assay: Percent of CHO cells with chromosomal aberrations were determined at 600 uM compound after 20 hr of treatment (harvested at 30h of treatment); assay type: functional, Cricetulus griseus; how it was run: as §3
# CHO [27] = assay: Percent of CHO cells with chromosomal aberrations were determined at 600 uM compound after 20 hr of treatment (harvested at 42h of treatment); assay type: functional, Cricetulus griseus; how it was run: as §3
# CHO [28] = assay: Percent of CHO cells with chromosomal aberrations were determined at 650 uM compound after 20 hr of treatment (harvested at 30h of treatment); assay type: functional, Cricetulus griseus; how it was run: as §3
# CHO [29] = assay: Percent of CHO cells with chromosomal aberrations were determined at 700 uM compound after 20 hr of treatment (harvested at 42h of treatment); assay type: functional, Cricetulus griseus; how it was run: as §3
# CHO [30] = assay: Percent of CHO cells with chromosomal aberrations were determined at 650 uM compound after 20 hr of treatment (harvested at 20h of treatment); Not scored because of toxicity; assay type: functional, cell-based; conditions: Cricetulus griseus; how it was run: as §3
# CHO [31] = assay: Percent of CHO cells with chromosomal aberrations were determined at 700 uM compound after 20 hr of treatment (harvested at 20h of treatment); Not scored because of toxicity; assay type: functional, cell-based; conditions: Cricetulus griseus; how it was run: as §3
# CHO [32] = assay: Percent of CHO cells with chromosomal aberrations were determined at 700 uM compound after 20 h of treatment (harvested at 30h of treatment); Not scored because of toxicity; assay type: functional, cell-based; conditions: Cricetulus griseus; how it was run: as §3
# CHO [33] = assay: Percent of CHO cells with chromosomal aberrations were determined at 800 uM compound after 20 hr of treatment (harvested at 20h of treatment); Not scored because of toxicity; assay type: functional, cell-based; conditions: Cricetulus griseus; how it was run: as §3
# CHO [34] = assay: Percent of CHO cells with chromosomal aberrations were determined at 800 uM compound after 20 hr of treatment (harvested at 30h of treatment); Not scored because of toxicity; assay type: functional, cell-based; conditions: Cricetulus griseus; how it was run: as §3
# CHO [35] = assay: Percent of CHO cells with chromosomal aberrations were determined at 800 uM compound after 20 hr of treatment (harvested at 42h of treatment); Not scored because of toxicity; assay type: functional, cell-based; conditions: Cricetulus griseus; how it was run: as §3
smiles,measurement,setting,value
CC(C)(C)C(=O)SCCOP(=O)(OCCSC(=O)C(C)(C)C)OC[C@@H]1C[C@@H](O)[C@H](n2ccc3c(O)nc(N)nc32)O1,EC50,[1],7.2 µM
same,CC50,[2],> 50 µM
CO[C@@H]1[C@H](O)[C@@H](CO)O[C@H]1n1ccc2c(O)nc(N)nc21,IC50,[3],0.35 µM
same,EC50,[1],> 50 µM
CO[C@@H]1[C@H](O)[C@@H](COP(=O)(OCCSC(=O)C(C)(C)C)OCCSC(=O)C(C)(C)C)O[C@H]1n1ccc(N)nc1=O,EC50,[1],3 µM
same,Activity,[4],5.8 pmol/million cells
same,Activity,Huh-7 [5],7.02 pmol/million cells
same,Activity,[6],15.9 pmol/million cells
same,Activity,Huh-7 [7],1.88 pmol/million cells
same,Growth,CHO [8],59%
same,Growth,CHO [9],82%
same,Growth,CHO [10],95%
same,Growth,CHO [11],21%
same,Growth,CHO [12],6%
same,Growth,CHO [13],47%
same,Growth,CHO [14],6%
same,Growth,CHO [15],0%
same,Growth,CHO [16],0%
same,CC50,[2],> 100 µM
same,Growth,CHO [17],51%
same,Growth,CHO [18],57%
same,Growth,CHO [19],88%
same,Growth,CHO [20],27%
same,Growth,CHO [21],46%
same,Growth,CHO [22],90%
same,Aberrant cells,CHO [23],0%
same,Aberrant cells,CHO [24],3.5%
same,Aberrant cells,CHO [25],2%
same,Aberrant cells,CHO [26],1.5%
same,Aberrant cells,CHO [27],1.5%
same,Aberrant cells,CHO [28],4.5% and 3%
same,Aberrant cells,CHO [29],3.5%
same,Aberrant cells,CHO [30],Not scored
same,Aberrant cells,CHO [31],Not scored
same,Aberrant cells,CHO [32],Not scored
same,Aberrant cells,CHO [33],Not scored
same,Aberrant cells,CHO [34],Not scored
same,Aberrant cells,CHO [35],Not scored
CC(C)(C)C(=O)SCCOP(=O)(OCCSC(=O)C(C)(C)C)OC[C@@H]1C[C@@H](O)[C@H](n2cnc3c(O)nc(N)nc32)O1,EC50,[1],23 µM
same,CC50,[2],> 50 µM
Nc1ccn([C@@H]2O[C@H](CO)C[C@H]2O)c(=O)n1,IC50,[3],1.2 µM
same,EC50,[1],25 µM
same,CC50,[2],> 50 µM
CO[C@@H]1[C@H](O)[C@@H](COP(=O)(OCCSC(=O)C(C)(C)C)OCCSC(=O)C(C)(C)C)O[C@H]1n1cnc2c(O)nc(N)nc21,EC50,[1],> 50 µM
same,CC50,[2],> 50 µM
